Test results from ChEMBL document CHEMBL4765328 (Eur J Med Chem, 2020).
Activity calls are given as the source filed them. No cut-off for these calls is given here.

Assays:
Bos taurus [1] = species: Bos taurus; assay: Inhibition of [3H]colchicine binding to bovine brain tubulin at 0.5 uM relative to control; type: tissue-based
Outline: (§1)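 [3H]colchicine binding to purified tubulin, with tubulin at 0.5 µM and colchicine at 5 µM. Compounds tested at 5 and 0.5 µM. CA-4 was run in contemporaneous experiments for comparison.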

Jurkat = assay: Antiproliferative activity against human Jurkat cells assessed as inhibition of cell growth; type: functional, cell-based
Outline: (§2)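 Compounds from 10 mM DMSO stocks; final DMSO ≤0.25%. Growth inhibition of cancer cell lines read from dose-response curves; IC50 as mean ± SEM of at least three independent experiments.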

Bos taurus [2] = species: Bos taurus; assay: Inhibition of [3H]colchicine binding to bovine brain tubulin at 5 uM relative to control; outline: as §1
Daoy = assay: Antiproliferative activity against human Daoy cells assessed as inhibition of cell growth; type: functional, cell-based; outline: as §2
HL-60 = assay: Antiproliferative activity against human HL-60 cells assessed as inhibition of cell growth; type: functional, cell-based
Outline: (§3)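 Growth inhibition of cancer cell lines read from dose-response curves; IC50 as mean ± SEM of at least three independent experiments.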

[3] = Inhibition of bovine brain tubulin polymerisation preincubated with compound followed by GTP addition and measured after 20 mins by turbidimetry based spectrophotometric method; type: tissue-based, Bos taurus
Outline: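 Bovine brain tubulin (10 µM) in glutamate buffer, preincubated with varying compound concentrations at 30 °C, then cooled to 0 °C. GTP added to 0.4 mM final, then warmed to 30 °C in a recording spectrophotometer. Assembly followed by turbidity at 350 nm.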

HeLa [4] = assay: Antiproliferative activity against human HeLa cells assessed as inhibition of cell growth; type: functional, cell-based; outline: as §3
SEM cells = assay: Antiproliferative activity against human SEM cells assessed as inhibition of cell growth; type: functional, cell-based; outline: as §2
HT-29 = assay: Antiproliferative activity against human HT-29 cells assessed as inhibition of cell growth; type: functional, cell-based; outline: as §3
[5] = Antitumor activity mouse E0771 cells implanted in C57BL/6 mouse assessed as reduction tumor growth at 30 mg/kg, ip administered every other day relative to control; type: functional, EO771; design: scale not given: the % may be the effect or the level left
Outline: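 Female C57BL/6 mice, seven weeks old, injected orthotopically into the mammary fat pad with 4 × 10^5 E0771 cells. Palpable tumours randomised into groups, dosed intraperitoneally every other day in DMSO vehicle, 100 µL final volume; vehicle-only controls. Caliper volume V=(D×d²)/2, tumour weight taken at end; n=5 mice/group; body weight monitored; two-way ANOVA with Bonferroni.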

HeLa [6] = assay: Induction of apoptosis in human HeLa cells assessed as early apoptotic cells at 10 nM measured after 48 hrs by Annexin V-FITC/propidium iodide staining based flow cytometry (reference value: 0.96 %); type: functional
HeLa [7] = assay: Induction of apoptosis in human HeLa cells assessed as necrotic cells at 10 nM measured after 24 hrs by Annexin V-FITC/propidium iodide staining based flow cytometry (reference value: […]); type: functional
HeLa [8] = assay: Induction of apoptosis in human HeLa cells assessed as early apoptotic cells at 10 nM measured after 24 hrs by Annexin V-FITC/propidium iodide staining based flow cytometry (reference value: 0.96 %); type: functional
[9] = Cytotoxicity against PHA-stimulated human PBL assessed as inhibition of cell growth; type: cell-based; details: PHA-stimulated peripheral blood lymphocytes (PBL)
Outline: (§4)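 Peripheral blood lymphocytes from healthy donors, tested either unstimulated or stimulated with PHA; DMSO ≤0.25% final. Values are mean ± SEM of three separate experiments.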

HeLa [10] = assay: Induction of apoptosis in human HeLa cells assessed as viable cells at 10 nM measured after 48 hrs by Annexin V-FITC/propidium iodide staining based flow cytometry (reference value: 97.28 %); type: functional; details: read-out: Activity
HeLa [11] = assay: Induction of apoptosis in human HeLa cells assessed as late apoptotic cells at 10 nM measured after 48 hrs by Annexin V-FITC/propidium iodide staining based flow cytometry (reference value: 1.22 %); type: functional
HeLa [12] = assay: Induction of apoptosis in human HeLa cells assessed as necrotic cells at 10 nM measured after 48 hrs by Annexin V-FITC/propidium iodide staining based flow cytometry (reference value: […]); type: functional
[13] = Cytotoxicity against normal human astrocytes assessed as inhibition of cell growth; type: cell-based, Astrocyte
HeLa [14] = assay: Induction of mitochondrial membrane potential loss in human HeLa cells assessed as cells with polarized mitochondrial membrane at 10 nM after 48 hrs by JC-1 dye-based flow cytometric analysis (reference value: 92.0 %); type: functional
HeLa [15] = assay: Induction of mitochondrial membrane potential loss in human HeLa cells assessed as cells with depolarized mitochondrial membrane at 10 nM after 24 hrs by JC-1 dye-based flow cytometric analysis (reference value: 7.8 %); type: functional
HeLa [16] = assay: Induction of mitochondrial membrane potential loss in human HeLa cells assessed as cells with depolarized mitochondrial membrane at 10 nM after 48 hrs by JC-1 dye-based flow cytometric analysis (reference value: 7.8 %); type: functional
HeLa [17] = assay: Induction of microtubule network depolymerization in human HeLa cells assessed as appearance of disorganised microtubules at 50 nM after 24 hrs by immunofluorescence staining based confocal microscopic analysis; type: cell-based
Outline: (§5)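 HeLa cells treated 24 h at 10, 50 or 100 nM. They were then fixed in cold 4% formaldehyde for 15 min and stained with anti-β-tubulin for 2 h at room temperature. Alexa 488 secondary and DAPI counterstain followed; imaged by confocal microscopy at 20X.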

HeLa [18] = assay: Induction of microtubule network depolymerization in human HeLa cells assessed as appearance of disorganised microtubules at 100 nM after 24 hrs by immunofluorescence staining based confocal microscopic analysis; type: cell-based; outline: as §5
HeLa [19] = assay: Induction of apoptosis in human HeLa cells assessed as late apoptotic cells at 10 nM measured after 24 hrs by Annexin V-FITC/propidium iodide staining based flow cytometry (reference value: 1.22 %); type: functional
[20] = Cytotoxicity against human PBL assessed as inhibition of cell growth; type: cell-based; details: peripheral blood lymphocytes (PBL); outline: as §4
HeLa [21] = assay: Induction of microtubule network depolymerization in human HeLa cells assessed as appearance of disorganised microtubules at 10 nM after 24 hrs by immunofluorescence staining based confocal microscopic analysis; type: cell-based; outline: as §5
HeLa [22] = assay: Induction of mitochondrial membrane potential loss in human HeLa cells assessed as cells with polarized mitochondrial membrane at 10 nM after 24 hrs by JC-1 dye-based flow cytometric analysis (reference value: 92.0 %); type: functional
HeLa [23] = assay: Induction of apoptosis in human HeLa cells assessed as viable cells at 10 nM measured after 24 hrs by Annexin V-FITC/propidium iodide staining based flow cytometry (reference value: 97.28 %); type: functional; details: read-out: Activity

Row | Compound | inhibition (Bos taurus [1]) [%] | IC50 (Jurkat) [nM] | inhibition (Bos taurus [2]) [%] | IC50 (Daoy) [nM] | IC50 (HL-60) [nM] | IC50 [3] [nM] | IC50 (HeLa [4]) [nM] | IC50 (SEM cells) [nM] | IC50 (HT-29) [nM] | other results
1 | COc1ccc(/C=C\c2cc(OC)c(OC)c(OC)c2)cc1O [COMBRETASTATIN A4] | 82 | 0.8 | 97 | 12.3 |  |  |  |  |  | 
2 | COc1ccc2c(C(=O)c3cc(OC)c(OC)c(OC)c3)c(N)oc2c1 | 79 | 2.7 | 99 | 0.3 | 3 | 480 | 2.9 | 4.1 | 5.6 | 
3 | COc1cc(C(=O)c2c(N)oc3ccccc23)cc(OC)c1OC |  | 385 |  | 371 | 339 |  | 413 | 250 | 591 | 
4 | COc1cc(C(=O)c2c(N)oc3ccc(N)cc23)cc(OC)c1OC |  | 399 |  | 494 | 413 |  | 635 | 259 | 790 | 
5 | COc1cc(C(=O)c2c(N)oc3cc(F)ccc23)cc(OC)c1OC |  | 299 |  | 846 | 413 |  | 591 | 333 | 682 | 
6 | COc1ccc(/C=C\c2cc(OC)c(OC)c(OC)c2)cc1OP(=O)([O-])[O-].[Na+].[Na+] [FOSBRETABULIN DISODIUM] |  |  |  |  |  |  |  |  |  | Activity [5]: 26.5%
7 | COc1cc(C(=O)c2c(N)oc3cc(O)ccc23)cc(OC)c1OC |  | 299 |  | 428 | 285 |  | 591 | 371 | 3420 | 
8 | COc1cc(C(=O)c2c(N)oc3c(O)c(OC)ccc23)cc(OC)c1OC | 87 | 0.34 | 99 | 0.32 | 2.8 | 590 | 15.3 | 259 | 424 | 
9 | CCOc1cccc2c(C(=O)c3cc(OC)c(OC)c(OC)c3)c(N)oc12 |  | 390 |  | 1670 | 428 |  | 1250 | 385 | 910 | 
10 | COc1cc(C(=O)c2c(N)oc3cc(Br)ccc23)cc(OC)c1OC | 56 | 2.8 | 92 | 2.5 | 5.6 | 570 | 4.5 | 3.5 | 5.4 | 
11 | COc1ccc2oc(N)c(C(=O)c3cc(OC)c(OC)c(OC)c3)c2c1 |  | 29.2 | 73 | 36.2 | 36.2 | 500 | 56 | 38.9 | 62.9 | 
12 | COc1cc(C(=O)c2c(N)oc3c(OC)cccc23)cc(OC)c1OC |  | 333 |  | 345 | 233 |  | 496 | 285 | 477 | 
13 | COc1ccc2c(N)c(C(=O)c3cc(OC)c(OC)c(OC)c3)oc2c1 |  | 3.1 |  | 5 | 3.5 |  | 6.2 | 3.6 | 787 | 
14 | COc1cc(C(=O)c2c(N)oc3cc(C)ccc23)cc(OC)c1OC | 74 | 0.33 | 97 | 0.34 | 3.5 | 390 | 1.1 | 0.3 | 0.6 | Activity (HeLa [6]): 37.13%; Activity (HeLa [7]): 12.11%; Activity (HeLa [8]): 10.95%; GI50 [9]: > 10000 nM; viability at 0.01 µM (HeLa [10]): 26.4%; Activity (HeLa [11]): 9.35%; Activity (HeLa [12]): 27.08%; GI50 [13]: > 10000 nM; Activity (HeLa [14]): 57.3%; Activity (HeLa [15]): 24.8%; Activity (HeLa [16]): 42.6%; Activity (HeLa [17]): Active; Activity (HeLa [18]): Active; Activity (HeLa [19]): 2.51%; GI50 [20]: > 10000 nM; Activity (HeLa [21]): Active; Activity (HeLa [22]): 74.9%; viability at 0.01 µM (HeLa [23]): 74.4%
15 | CCCOc1ccc2c(C(=O)c3cc(OC)c(OC)c(OC)c3)c(N)oc2c1 | 42 | 27.2 | 91 | 4.4 | 41.7 | 510 | 22.7 | 29.7 | 17.7 | 
16 | COc1cc(C(=O)c2c(N)oc3cc(OCc4ccccc4)ccc23)cc(OC)c1OC |  | 4390 |  | > 10000 | 7060 |  | 9670 | 3680 | 8680 | 
17 | COc1cc(C(=O)c2c(N)oc3cccc(OC)c23)cc(OC)c1OC |  | 2760 |  | 3950 | 4890 |  | 5220 | 4560 | 6510 | 
